Here are results for 1 molecule from ChEMBL document CHEMBL4680156, “Discovery of novel pyrido-pyrrolidine hybrid compounds as alpha-glucosidase inhibitors and alternative agent for control of type 1 diabetes” (Eur J Med Chem, 2020).

A short description of data set [1]: Octanol/aqueous buffer distribution coefficient, log D of compound after 1 hr by HPLC-UV analysis. It counts as physicochemical. In short, it runs like this:
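Compound was added to octanol and vortexed, then buffer was added. The mixture was shaken 1 h at room temperature, allowed to equilibrate 20 min and centrifuged at 4000 g for 30 min. Octanol and buffer layers were each quantified by HPLC-UV.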

A short description of data set [2]: Protein binding in mouse plasma assessed as unbound fraction at 10 uM after 6 hrs by LC-MS/MS analysis. It counts as ADME, cell-free. In short, it runs like this: (§1)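 Equilibrium dialysis: plasma with compound at 10 μM final on one side, 100 mM sodium phosphate pH 7.4 on the other. Equilibrated at 37 ± 1 °C for 6 h with shaking at 500 rpm. Both sides were sampled, proteins precipitated with organic solvent, and supernatants analysed by LC-MS/MS.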

In data set [3] the test system is Saccharomyces cerevisiae. The data set can be described thus: Binding affinity to Saccharomyces cerevisiae alpha-glucosidase assessed as protein with beta-sheet structure at 0.64 ug/ml by CD spectroscopic method (reference value: 68%). The note with it: dose 0.64 µg/ml. In short, it runs like this:
(§2)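 Compound was added at different concentrations to yeast α-glucosidase (30 U/ml). CD spectra were taken with 3 accumulations (negative bands at 209 and 222 nm). α-Helix and β-sheet content were estimated with secondary-structure estimation software.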

Data set [4] is described as follows: Half life in rat liver microsomes at 1 uM up to 60 mins in presence of NADPH by LC-MS/MS analysis. It counts as ADME, Microsome. The method in brief: (§3)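 Liver microsomes (1.0 mg protein/mL) were incubated with compound at 1 μM; reactions were started with 1 mM NADPH. No-NADPH incubations (0 and 60 min) served as stability controls. Reactions were stopped at 0, 5, 15, 30 and 60 min with ice-cold acetonitrile containing internal standard, then centrifuged. Parent loss was tracked by LC-MS/MS.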
Background: Liver microsomes are vesicles of endoplasmic reticulum, rich in cytochrome P450 enzymes.

A short description of data set [5]: Intrinsic clearance in rat liver microsomes at 1 uM up to 60 mins in presence of NADPH by LC-MS/MS analysis. The data set is classed as ADME, Microsome. The note with it: 1 h. In short, it runs like this:
as §3

Data set [6] deals with Saccharomyces cerevisiae. The data set can be described thus: Binding affinity to Saccharomyces cerevisiae alpha-glucosidase assessed as protein with alpha-helical structure at 0.32 ug/ml by CD spectroscopic method (reference value: 5.3%). To be noted: dose 0.32 µg/ml. In short, it runs like this: as §2
Data set [7] in a line: Stability in mouse liver microsomes assessed as CYP450-mediated drug degradation by measuring proportion of compound metabolised at 1 uM up to 60 mins in presence of NADPH by LC-MS/MS analysis. The data set is classed as ADME. The note with it: read-out: Drug degradation. In short, it runs like this: as §3
The subject of data set [8] is Rattus norvegicus. Put plainly: Decrease in post prandial glucose level in type 1 diabetic Sprague-Dawley rat model at 60 mg/kg, po administered once daily for 28 days. To be noted: time 28.0 day.
Data set [9] can be described thus: Protein binding in human plasma assessed as unbound fraction at 10 uM after 6 hrs by LC-MS/MS analysis. The data set is classed as ADME, cell-free. In short, it runs like this: as §1
Data set [10] can be described thus: Protein binding in human plasma assessed as bound fraction at 10 uM after 6 hrs by LC-MS/MS analysis. It counts as ADME, cell-free. The note with it: read-out: PPB (converted). In short, it runs like this:
as §1

The nature of data set [11]: Protein binding in rat plasma assessed as bound fraction at 10 uM after 6 hrs by LC-MS/MS analysis. The note with it: read-out: PPB (converted). The data set is classed as ADME, cell-free. The method in brief:
as §1

A short description of data set [12]: Intrinsic clearance in mouse liver microsomes at 1 uM up to 60 mins in presence of NADPH by LC-MS/MS analysis. The data set is classed as ADME, Microsome. To be noted: 1 h. The method in brief:
as §3

Data set [13] can be described thus: Stability in rat liver microsomes assessed as CYP450-mediated drug degradation by measuring proportion of compound metabolised at 1 uM up to 60 mins in presence of NADPH by LC-MS/MS analysis. It counts as ADME. The note with it: read-out: Drug degradation. The method in brief: as §3
The nature of data set [14]: Protein binding in rat plasma assessed as unbound fraction at 10 uM after 6 hrs by LC-MS/MS analysis. It counts as ADME, cell-free. In short, it runs like this:
as §1

For a further data set, the target named is T1, Alpha-mannosidase (Canavalia ensiformis, UniProt C0HJB3).
T1 sequence (C0HJB3 whole entry): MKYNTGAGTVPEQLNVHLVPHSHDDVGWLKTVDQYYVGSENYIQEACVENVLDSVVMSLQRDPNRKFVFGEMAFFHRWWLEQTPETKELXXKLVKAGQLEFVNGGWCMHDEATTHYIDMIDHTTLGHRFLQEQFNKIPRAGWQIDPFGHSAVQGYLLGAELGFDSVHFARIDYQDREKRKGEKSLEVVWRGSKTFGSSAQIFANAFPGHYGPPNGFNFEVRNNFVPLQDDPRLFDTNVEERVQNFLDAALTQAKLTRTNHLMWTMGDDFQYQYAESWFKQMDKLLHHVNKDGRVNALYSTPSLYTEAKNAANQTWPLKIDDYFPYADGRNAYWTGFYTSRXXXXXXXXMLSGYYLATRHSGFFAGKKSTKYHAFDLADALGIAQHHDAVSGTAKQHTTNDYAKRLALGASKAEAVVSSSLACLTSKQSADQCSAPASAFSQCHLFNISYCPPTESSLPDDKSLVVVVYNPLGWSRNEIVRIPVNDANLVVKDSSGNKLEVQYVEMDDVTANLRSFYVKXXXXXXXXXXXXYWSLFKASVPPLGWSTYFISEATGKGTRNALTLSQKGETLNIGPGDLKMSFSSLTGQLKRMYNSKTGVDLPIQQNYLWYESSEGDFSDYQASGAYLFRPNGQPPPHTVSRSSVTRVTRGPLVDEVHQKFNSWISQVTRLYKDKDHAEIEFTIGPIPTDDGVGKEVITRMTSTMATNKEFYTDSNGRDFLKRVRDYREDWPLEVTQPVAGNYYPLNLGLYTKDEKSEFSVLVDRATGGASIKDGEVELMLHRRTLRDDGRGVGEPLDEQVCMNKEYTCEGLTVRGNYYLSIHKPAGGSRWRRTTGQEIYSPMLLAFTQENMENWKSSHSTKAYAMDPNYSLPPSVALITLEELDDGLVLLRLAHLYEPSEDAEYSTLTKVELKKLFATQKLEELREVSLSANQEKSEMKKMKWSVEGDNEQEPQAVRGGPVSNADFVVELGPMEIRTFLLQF
Put plainly: Inhibition of jack bean alpha-mannosidase using […] as substrate incubated for 10 mins by spectrophotometric method.

The subject of data set [15] is Rattus norvegicus. The data set can be described thus: Antidiabetic activity against STZ-induced type 1 diabetic Sprague-Dawley rat model assessed as decrease in fasting blood glucose level at 60 mg/kg, po administered once daily for 28 days. To be noted: time 28.0 day. It counts as functional, organism-based. In short, it runs like this: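 Male Sprague-Dawley rats (250–320 g, 8–10 weeks) were given STZ 70 mg/kg ip once in 0.1 mmol/L citrate buffer, pH 4.5. Rats with random glucose >125 mg/dl at 4 days were counted diabetic. Dosing was 60 mg/kg in 0.5% saline by gavage once daily for 4 weeks, n=6 per group. After a 6 h fast, tail blood glucose was read by glucometer. Data are mean ± SD; 2-way ANOVA.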

The nature of data set [16]: Half life in human liver microsomes at 1 uM up to 60 mins in presence of NADPH by LC-MS/MS analysis. It counts as ADME, Microsome. The method in brief:
as §3

A short description of data set [17]: Toxicity in STZ-treated diabetic Sprague-Dawley rat model assessed as decrease in body weight at 60 mg/kg, po administered once daily for 28 days. It counts as organism-based. The note with it: in vivo, 672 h, time 28 day. In short, it runs like this:
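Male Sprague-Dawley rats (250–320 g, 8–10 weeks) were made diabetic with a single STZ dose (70 mg/kg ip in 0.1 mmol/L citrate buffer, pH 4.5). Random glucose above 125 mg/dl defined diabetes. Dosing was 60 mg/kg in 0.5% saline by gastric gavage once daily for 4 weeks, n=6 per group, with vehicle controls. Body weight was recorded before and after treatment; mean ± SD, 2-way ANOVA.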

The source made the active and inactive calls. The calls are words filed in the database; no cut-off is given here.

As for `CCOC(=O)c1ccc(-n2c(/C=C3\OC(=O)c4c3cc(C)[nH]c4=O)ccc2CO)cc1`, the logD (commonly the decadic logarithm of the distribution of all forms, ionised or not, between an organic phase and buffer at a given pH) at 1 h in data set [1] was found to be 2.4. Besides, the fraction unbound at 6 h, 10 µM in [2] was 0.0899; in data set [9], 0.107; in data set [10], 0.107; in data set [11] it was 0.0156; in data set [14], 0.0156. The Activity in the data set with Saccharomyces cerevisiae [3] was 58.9%; in the data set with Saccharomyces cerevisiae [6] it was 5.2%; in data set [17], “Non-Toxic”. Besides, the half-life (in general, the time in which the quantity being followed falls by half) at 1 µM is 15 min in [4] and 13 min in data set [16]. Further, the CLint in data set [5] came out at 54.4 µL/min/mg; in data set [12], 74.1 µL/min/mg. The metabolised at 1 h, 1 µM in data set [7] came to 99%; in [13] it was 95.2%. Besides, the inhibition result in the data set with Rattus norvegicus [8] is “inactive”. At Alpha-mannosidase, the IC50 – broadly, the concentration at which inhibition is half-maximal – is 41.2 µM. In addition, the result in the data set on Rattus norvegicus [15] was Active.
